Assay results as given in ChEMBL document CHEMBL4400560, “Discovery and optimization of novel piperazines as potent inhibitors of fatty acid synthase (FASN)” (Bioorg Med Chem Lett, 2019).
Converted amounts (≈) assume the structure as drawn.

How the values were obtained:
[1] = Stability in mouse liver microsomes assessed as compound remaining after 30 mins; assay type: ADME, Microsome; conditions: read-out: Stability
Procedure, shortened: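 Mouse liver microsomes, 30-min incubation. Result expressed as percent of parent remaining.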

Fatty acid synthase [2] = target: T1, Fatty acid synthase (Homo sapiens, UniProt P49327); test: Inhibition of full length recombinant human FASN using acetyl-CoA/malonyl-CoA as substrate preincubated for 60 mins followed by substrate addition and measured after 90 mins in presence of NADPH
T1 sequence (P49327 whole entry): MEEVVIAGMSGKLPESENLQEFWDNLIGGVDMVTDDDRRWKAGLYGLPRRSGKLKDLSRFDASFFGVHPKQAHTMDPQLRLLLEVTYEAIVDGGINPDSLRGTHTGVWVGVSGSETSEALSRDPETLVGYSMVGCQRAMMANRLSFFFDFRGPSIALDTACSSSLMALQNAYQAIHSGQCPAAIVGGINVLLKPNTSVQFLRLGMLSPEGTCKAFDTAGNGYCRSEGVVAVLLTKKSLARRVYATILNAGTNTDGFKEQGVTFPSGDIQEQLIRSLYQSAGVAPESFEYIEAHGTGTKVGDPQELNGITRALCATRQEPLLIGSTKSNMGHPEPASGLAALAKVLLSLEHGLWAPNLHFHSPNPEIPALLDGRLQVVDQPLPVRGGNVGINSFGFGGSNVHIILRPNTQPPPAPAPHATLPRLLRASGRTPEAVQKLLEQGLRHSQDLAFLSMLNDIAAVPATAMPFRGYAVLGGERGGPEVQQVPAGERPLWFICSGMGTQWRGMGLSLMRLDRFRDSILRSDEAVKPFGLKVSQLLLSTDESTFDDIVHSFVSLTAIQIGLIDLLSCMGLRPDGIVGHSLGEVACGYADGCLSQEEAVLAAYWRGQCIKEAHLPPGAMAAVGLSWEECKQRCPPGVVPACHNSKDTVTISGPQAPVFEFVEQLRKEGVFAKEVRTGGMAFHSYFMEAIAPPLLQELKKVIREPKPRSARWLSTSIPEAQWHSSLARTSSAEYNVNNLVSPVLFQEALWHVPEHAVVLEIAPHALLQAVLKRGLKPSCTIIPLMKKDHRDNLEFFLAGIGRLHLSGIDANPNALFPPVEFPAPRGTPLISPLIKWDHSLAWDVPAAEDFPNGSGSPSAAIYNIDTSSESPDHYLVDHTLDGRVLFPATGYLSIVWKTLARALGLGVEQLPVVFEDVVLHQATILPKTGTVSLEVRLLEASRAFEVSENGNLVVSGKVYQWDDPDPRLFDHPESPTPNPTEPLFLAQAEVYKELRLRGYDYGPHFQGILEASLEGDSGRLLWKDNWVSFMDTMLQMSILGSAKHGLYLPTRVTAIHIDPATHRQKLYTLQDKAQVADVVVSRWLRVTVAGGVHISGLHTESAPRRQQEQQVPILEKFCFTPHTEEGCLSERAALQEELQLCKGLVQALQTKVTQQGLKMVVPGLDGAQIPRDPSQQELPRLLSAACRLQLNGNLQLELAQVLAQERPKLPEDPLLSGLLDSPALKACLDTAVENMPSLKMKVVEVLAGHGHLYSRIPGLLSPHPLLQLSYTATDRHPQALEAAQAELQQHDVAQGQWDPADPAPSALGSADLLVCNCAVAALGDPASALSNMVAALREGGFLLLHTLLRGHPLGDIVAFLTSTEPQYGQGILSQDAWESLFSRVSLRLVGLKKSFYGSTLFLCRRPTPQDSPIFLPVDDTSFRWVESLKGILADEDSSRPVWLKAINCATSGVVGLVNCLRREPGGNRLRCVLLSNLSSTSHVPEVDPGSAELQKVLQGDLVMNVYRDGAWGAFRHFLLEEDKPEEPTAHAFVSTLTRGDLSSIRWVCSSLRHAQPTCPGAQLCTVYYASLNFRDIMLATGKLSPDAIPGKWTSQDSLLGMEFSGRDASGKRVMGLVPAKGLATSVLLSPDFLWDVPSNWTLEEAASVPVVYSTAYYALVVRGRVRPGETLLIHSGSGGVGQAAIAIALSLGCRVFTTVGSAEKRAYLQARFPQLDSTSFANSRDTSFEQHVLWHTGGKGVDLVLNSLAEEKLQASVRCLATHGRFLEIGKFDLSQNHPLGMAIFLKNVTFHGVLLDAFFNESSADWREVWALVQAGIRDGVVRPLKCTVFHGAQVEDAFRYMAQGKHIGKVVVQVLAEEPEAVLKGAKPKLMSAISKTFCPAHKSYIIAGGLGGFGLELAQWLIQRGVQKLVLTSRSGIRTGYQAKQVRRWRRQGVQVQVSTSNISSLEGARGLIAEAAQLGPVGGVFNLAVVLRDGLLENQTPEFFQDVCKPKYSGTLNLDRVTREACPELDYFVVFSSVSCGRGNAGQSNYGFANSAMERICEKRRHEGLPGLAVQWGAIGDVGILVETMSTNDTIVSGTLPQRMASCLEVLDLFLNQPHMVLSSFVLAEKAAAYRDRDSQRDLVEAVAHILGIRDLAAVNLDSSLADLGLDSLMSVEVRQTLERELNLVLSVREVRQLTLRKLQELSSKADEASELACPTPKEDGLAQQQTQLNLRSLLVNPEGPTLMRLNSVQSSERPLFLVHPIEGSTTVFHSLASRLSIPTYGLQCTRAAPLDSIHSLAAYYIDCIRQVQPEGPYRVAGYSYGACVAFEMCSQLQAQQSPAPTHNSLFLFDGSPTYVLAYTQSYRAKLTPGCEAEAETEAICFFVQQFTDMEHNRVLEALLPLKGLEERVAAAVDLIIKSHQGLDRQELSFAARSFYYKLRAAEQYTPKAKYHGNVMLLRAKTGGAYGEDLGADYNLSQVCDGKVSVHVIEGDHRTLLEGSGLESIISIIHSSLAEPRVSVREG
Procedure, shortened: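 Full-length recombinant human FASN. CoA released is detected as a fluorescent conjugate with the coumarin maleimide CPM. IC50 is the mean of at least two separate runs.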

PC-3 = test: Antiproliferative activity against human PC3 cells after 96 hrs by MTT assay; assay type: functional, cell-based; conditions: PC-3, 96 h
Procedure, shortened: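 PC3 prostate cancer cells grown in medium with 10% lipid-reduced serum, a condition in which growth depends on de novo lipogenesis, in the presence of inhibitor. Antiproliferative IC50 reported as the mean of at least two separate runs.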

Fatty acid synthase [3] = target: T1, Fatty acid synthase; test: Inhibition of FASN in human BT474 cells preincubated for 1 hr followed by [14C]-acetate addition and measured after 4 hrs by scintillation counting assay; assay type: cell-based
Procedure, shortened: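 BT474 breast cancer cells given 14C-acetate, which cellular FASN incorporates via acetyl-CoA into newly made radiolabeled palmitate. IC50 for blocking this incorporation is the mean of at least two separate runs.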

[4] = Kinetic solubility of compound at pH 7.4; assay type: physicochemical; conditions: buffer, read-out: Kinetic_solubility
Procedure, shortened: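 Kinetic solubility measured at pH 7.4.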

[5] = Toxicity in Balb/c nude mouse at 5 mg/kg, po administered as single dose; assay type: organism-based; conditions: in vivo
Procedure, shortened: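 Female Balb/c nude mice observed for acute toxicity after a single oral 5 mg/kg dose.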

[6] = AUC in mouse at mg/kg, po; assay type: ADME, organism-based; design: concentration or dose not given beside the values; conditions: in vivo
Procedure, shortened: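 Mouse oral PK study at 5 mg/kg p.o., with plasma exposure taken as AUC0-8h.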

[7] = Intrinsic clearance in human liver microsomes; assay type: ADME, Microsome; conditions: read-out: CLH
[8] = Intrinsic clearance in mouse liver microsomes; assay type: ADME, Microsome; conditions: read-out: CLH
[9] = Toxicity in mouse assessed as drug tolerability administered as single dose; conditions: in vivo
Procedure, shortened: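 Mice received a single oral (PO) dose of 5 mg/kg and were watched for acute toxicity to judge tolerability. Female Balb/c nude mice were used for the fluorobenzoxazole analogues. Tolerability was expressed as whether the single dose was tolerated or as a maximum tolerated dose.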

[10] = Stability in mouse hepatocytes after 1 hr; assay type: ADME, cell-based, Hepatocyte; conditions: read-out: Stability
[11] = Stability in mouse liver S9 fraction after 1 hr; assay type: ADME, subcellular; conditions: read-out: Stability
[12] = Inhibition of ketoreductase (unknown origin); design: species or system Homo sapiens
[13] = Inhibition of enoyl reductase (unknown origin); design: species or system Homo sapiens
[14] = Inhibition of dehydratase (unknown origin); design: species or system Homo sapiens
[15] = Inhibition of thioesterase (unknown origin); design: species or system Homo sapiens
MV4-11 [16] = test: Antiproliferative activity against human MV4-11 cells after 96 hrs by CellTiter-Glo reagent-based assay; assay type: functional, cell-based; conditions: MV4-11, 96 h
Procedure, shortened: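 Antiproliferative activity measured in MV-411 cells. IC50 reported as the mean of at least two separate assay runs.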

[17] = Tmax in Balb/c nude mouse at 5 mg/kg, po; assay type: ADME, organism-based; conditions: in vivo
Procedure, shortened: (§1)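 Female Balb/c nude mice (n=6) dosed orally at 5 mg/kg in PEG400/ethanol (9:1). Exposure measured over 8 h, giving Tmax, Cmax, AUC0-8h and %F.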

[18] = Cmax in Balb/c nude mouse at 5 mg/kg, po; assay type: ADME, organism-based; design: dose 5 mg/kg, route oral; conditions: in vivo; procedure, shortened: as §1
[19] = AUC (0 to 8 hrs) in Balb/c nude mouse at 5 mg/kg, po; assay type: ADME, organism-based; design: time < 8 hr, dose 5 mg/kg, route oral; conditions: in vivo; procedure, shortened: as §1
[20] = Oral bioavailability in Balb/c nude mouse at 5 mg/kg; assay type: ADME, organism-based; conditions: in vivo; procedure, shortened: as §1
[21] = Tmax in Sprague-Dawley rat at 5 mg/kg, po; assay type: ADME, organism-based; conditions: in vivo
Procedure, shortened: (§2)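 Male Sprague-Dawley rats (n=3) given a single oral 5 mg/kg dose in PEG400/ethanol (9:1). Plasma followed over 24 h to give Tmax, Cmax, AUC0-24h and oral bioavailability (%F).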

[22] = Cmax in Sprague-Dawley rat at 5 mg/kg, po; assay type: ADME, organism-based; design: dose 5 mg/kg, route oral; conditions: in vivo; procedure, shortened: as §2
[23] = AUC (0 to 24 hrs) in Sprague-Dawley rat at 5 mg/kg, po; assay type: ADME, organism-based; design: dose 5 mg/kg, time < 24 hr, route oral; conditions: in vivo; procedure, shortened: as §2
[24] = Oral bioavailability in Sprague-Dawley rat at 5 mg/kg; assay type: ADME, organism-based; conditions: in vivo; procedure, shortened: as §2
Mus musculus = test: In vivo inhibition of FASN in Harlan nude mouse xenografted with human MV411 cells assessed as increase in malonyl-CoA levels in tumors administered orally twice daily for 16 days and measured 4 hrs post last dose by LC-MS analysis; assay type: functional, organism-based
Procedure, shortened: (§3)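 Mice carrying subcutaneous MV-411 xenografts were randomized at […] tumor size into four groups (n=4). Groups received vehicle (PEG400/ethanol 9:1 v/v) or 5, 25 or 50 mg/kg twice daily. Tumors were taken 4 h after the last dose for malonyl-CoA measurement by LC-MS (one-way ANOVA vs vehicle). Tumor growth inhibition was assessed vs vehicle after 16 days.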

MV4-11 [25] = test: Antitumor activity against human MV4-11 cells xenografted in Harlan nude mouse assessed as tumor growth inhibition at 25 mg/kg, po administered twice daily for 16 days and measured 4 hrs post last dose; assay type: functional; conditions: MV4-11, po, read-out: TGI; procedure, shortened: as §3
MV4-11 [26] = test: Antitumor activity against human MV4-11 cells xenografted in Harlan nude mouse assessed as tumor growth inhibition at 50 mg/kg, po administered twice daily for 16 days and measured 4 hrs post last dose; assay type: functional; conditions: MV4-11, po, read-out: TGI; procedure, shortened: as §3

Structure (SMILES)	remaining at 0.5 h [1] [%]	IC50 (Fatty acid synthase [2]) [nM]	IC50 (PC-3) [nM]	IC50 (Fatty acid synthase [3]) [nM]	solubility kinetic [4] [µM]	other results
O=C(c1ccc(-c2ccc(F)cc2Cl)cc1)N1CCN(C(=O)C2(O)CC2)CC1	69	310		4960	67 (≈ 27 µg/mL)	
O=C(c1ccc(-c2ccccc2)cc1)N1CCN(C(=O)C2CCCC2)CC1		> 50000				
O=C(c1ccc(-c2ccccc2)cc1)N1CCN(C(=O)[C@H]2CCCO2)CC1	100	1100				
O=C(c1ccc(-c2nc3ccccc3o2)cc1)N1CCN(C(=O)C2(O)CC2)CC1	109	54	15	101	83 (≈ 32.5 µg/mL)	AUC [6]: 28.7 µM·h; microsomal CLint [7]: 7 µL/min/mg; microsomal CLint [8]: 7 µL/min/mg; MTD [9]: < 5 mg/kg
O=C(c1ccc(-c2ccccc2)cc1)N1CCN(C(=O)C2(O)CCC2)CC1	85	1800				
O=C(c1ccc(-c2ccccc2)cc1)N1CCN(C(=O)[C@@H]2CCCO2)CC1	65	≥ 50000				
CC(C)(O)C(=O)N1CCN(C(=O)c2ccc(-c3ccccc3)cc2)CC1	99	35000				
O=C(c1ccc(-c2ccccc2)cc1)N1CCN(C(=O)C2CCCO2)CC1 (racemic)		1140				IC50 [12]: 1800 nM; IC50 [13]: > 50 µM; IC50 [14]: > 50 µM; IC50 [15]: > 50 µM
COc1ccc(-c2ccc(C(=O)N3CCN(C(=O)C4(O)CC4)CC3)cc2)c(Cl)c1		3100				
O=C(c1ccc(-c2nc3ccc(F)cc3o2)cc1)N1CCN(C(=O)C2(O)CC2)CC1	100	213	47	90	39 (≈ 16 µg/mL)	IC50 (MV4-11 [16]): 26 nM; Tmax [17]: 2 h; Cmax [18]: 8.4 µM; AUC(0-t) at 8 h [19]: 46 µM·h; bioavailability [20]: 95%; Tmax [21]: 3 h; Cmax [22]: 33 µM; AUC(0-t) at 24 h [23]: 440 µM·h; bioavailability [24]: 84%; inhibition (Mus musculus): Dose-dependent effect; inhibition in vivo at 25 mg/kg (MV4-11 [25]): 32%; inhibition in vivo at 50 mg/kg (MV4-11 [26]): 50%; remaining at 1 h [10]: 97%; remaining at 1 h [11]: 83%; AUC [6]: 46 µM·h; Activity [5]: Non-Toxic
O=C(c1ccc(-c2ccccc2)cc1)N1CCN(C(=O)C2(O)CCCC2)CC1		> 50000				
O=C(c1ccc(-c2cnc3cccnc3c2)cc1)N1CCN(C(=O)C2(O)CC2)CC1	89	> 5000		> 125000	95 (≈ 38.2 µg/mL)	
O=C(c1ccc(-c2ccccc2)cc1)N1CCN(C(=O)C2(O)CC2)CC1	95	350				

More lines, main results first:

remaining at 0.5 h [1] [%]	IC50 (Fatty acid synthase [2]) [nM]	IC50 (PC-3) [nM]	IC50 (Fatty acid synthase [3]) [nM]	solubility kinetic [4] [µM]	Structure (SMILES)	other results
60	142	142	257	92 (≈ 36 µg/mL)	O=C(c1ccc(-c2ccc3ocnc3c2)cc1)N1CCN(C(=O)C2(O)CC2)CC1	
55	16	4	18	60 (≈ 23.4 µg/mL)	O=C(c1ccc(-c2ccc3[nH]ccc3c2)cc1)N1CCN(C(=O)C2(O)CC2)CC1	
84	57	214	67	18 (≈ 7.33 µg/mL)	O=C(c1ccc(-c2nc3ccccc3s2)cc1)N1CCN(C(=O)C2(O)CC2)CC1	
88	32	17	11	95 (≈ 38.7 µg/mL)	O=C(c1ccc(-c2ccc3scnc3c2)cc1)N1CCN(C(=O)C2(O)CC2)CC1	
93	192	52	61	30 (≈ 12.3 µg/mL)	O=C(c1ccc(-c2nc3cc(F)ccc3o2)cc1)N1CCN(C(=O)C2(O)CC2)CC1	Activity [5]: Toxic
81	12		19	3 (≈ 1.21 µg/mL)	Cn1ccc2cc(-c3ccc(C(=O)N4CCN(C(=O)C5(O)CC5)CC4)cc3)ccc21	
92	97	29	104	7 (≈ 2.98 µg/mL)	O=C(c1ccc(-c2nc3ccc(Cl)cc3o2)cc1)N1CCN(C(=O)C2(O)CC2)CC1	
86	10		12	82 (≈ 32.9 µg/mL)	O=C(c1ccc(-c2cnc3ccccc3c2)cc1)N1CCN(C(=O)C2(O)CC2)CC1	
89	26	12		79 (≈ 32 µg/mL)	Cn1ncc2ccc(-c3ccc(C(=O)N4CCN(C(=O)C5(O)CC5)CC4)cc3)cc21	remaining at 1 h [10]: 77%; remaining at 1 h [11]: 75%; AUC [6]: 9.8 µM·h
92	110	146	336	33 (≈ 13.3 µg/mL)	O=C(c1ccc(-c2ccc(Cl)cc2F)cc1)N1CCN(C(=O)C2(O)CC2)CC1	remaining at 1 h [10]: 84%; remaining at 1 h [11]: 70%; AUC [6]: 47.6 µM·h
66	110	138	158	43 (≈ 17.3 µg/mL)	O=C(c1ccc(-c2cc(Cl)ccc2F)cc1)N1CCN(C(=O)C2(O)CC2)CC1	
83	33	25	70	0.3 (≈ 0.121 µg/mL)	Cn1c(-c2ccc(C(=O)N3CCN(C(=O)C4(O)CC4)CC3)cc2)cc2ccccc21	
85	69	49	136	6 (≈ 2.56 µg/mL)	O=C(c1ccc(-c2nc3cc(Cl)ccc3o2)cc1)N1CCN(C(=O)C2(O)CC2)CC1	
79	32	2	101	71 (≈ 28.5 µg/mL)	O=C(c1ccc(-c2ccc3ccccc3n2)cc1)N1CCN(C(=O)C2(O)CC2)CC1	
45	13	13	11	77 (≈ 30.9 µg/mL)	O=C(c1ccc(-c2ccc3cnccc3c2)cc1)N1CCN(C(=O)C2(O)CC2)CC1	remaining at 1 h [10]: 1%; remaining at 1 h [11]: 0%; AUC [6]: 0.1 µM·h
